# Measurements as given in ChEMBL document CHEMBL1136943, “Nocathiacin analogs: Synthesis and antibacterial activity of novel water-soluble amides” (Bioorg Med Chem Lett, 2009).
# Key:
# Cytochrome P450 3A4 = Cytochrome P450 3A4 (Homo sapiens, UniProt P08684); test: Inhibition of CYP3A4; assay type: ADME
# [1] = Volume of distribution in steady state in monkey at 1 mg/kg, iv; assay type: ADME, organism-based, Macaca mulatta; design: dose 1 mg/kg, route intravenous; conditions: rhesus monkey, in vivo, read-out: Vdss
# Procedure, shortened: (§1)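 Single iv dose of 1 mg/kg in EtOH/PEG400/H2O (10:15:75). Clearance was measured in plasma, with steady-state volume of distribution and terminal half-life derived.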
# [2] = Volume of distribution in steady state in rat at 1 mg/kg, iv; assay type: ADME, organism-based; design: dose 1 mg/kg, route intravenous; conditions: in vivo, read-out: Vdss; procedure, shortened: as §1
# Cytochrome P450 2C9 = Cytochrome P450 2C9 (Homo sapiens, UniProt P11712); test: Inhibition of CYP2C9; assay type: ADME
# [3] = Volume of distribution in steady state in dog at 1 mg/kg, iv; assay type: ADME, organism-based, Canis lupus familiaris; design: dose 1 mg/kg, route intravenous; conditions: in vivo, read-out: Vdss; procedure, shortened: as §1
# [4] = Plasma clearance in monkey at 1 mg/kg, iv; assay type: ADME, organism-based, Macaca mulatta; design: dose 1 mg/kg, route intravenous; conditions: rhesus monkey; procedure, shortened: as §1
# [5] = Terminal half life in monkey at 1 mg/kg, iv; assay type: ADME, organism-based, Macaca mulatta; design: dose 1 mg/kg, route intravenous; conditions: rhesus monkey, in vivo, read-out: beta t1/2 (converted); procedure, shortened: as §1
# [6] = Terminal half life in mouse at 1 mg/kg, iv; assay type: ADME, organism-based; design: dose 1 mg/kg, route intravenous; conditions: in vivo, read-out: beta t1/2 (converted); procedure, shortened: as §1
# Enterococcus = test: Antibacterial activity against vancomycin-resistant Enterococcus; assay type: functional
# Procedure, shortened: (§2)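 MIC taken as the lowest concentration giving 100% inhibition of bacterial growth in liquid culture, judged by turbidity.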
# Staphylococcus aureus [7] = test: Antibacterial activity against methicillin-resistant Staphylococcus aureus; assay type: functional; procedure, shortened: as §2
# Cytochrome P450 2C8 = target: T1, Cytochrome P450 2C8 (Homo sapiens, UniProt P10632); test: Inhibition of CYP2C8; assay type: ADME
# T1 sequence (P10632 whole entry): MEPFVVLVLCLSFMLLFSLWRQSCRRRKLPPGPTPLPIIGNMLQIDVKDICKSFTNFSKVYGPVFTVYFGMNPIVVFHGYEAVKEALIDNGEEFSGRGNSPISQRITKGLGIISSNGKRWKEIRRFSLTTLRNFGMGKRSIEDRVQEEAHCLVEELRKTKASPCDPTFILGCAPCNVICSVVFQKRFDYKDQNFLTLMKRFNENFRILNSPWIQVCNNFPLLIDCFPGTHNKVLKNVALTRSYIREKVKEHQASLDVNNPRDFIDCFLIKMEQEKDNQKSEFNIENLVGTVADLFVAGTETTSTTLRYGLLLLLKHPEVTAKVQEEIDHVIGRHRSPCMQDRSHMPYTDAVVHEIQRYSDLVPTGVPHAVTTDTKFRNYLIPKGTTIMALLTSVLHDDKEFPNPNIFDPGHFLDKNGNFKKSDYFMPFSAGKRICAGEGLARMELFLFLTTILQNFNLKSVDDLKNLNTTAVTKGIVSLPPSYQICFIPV
# Staphylococcus aureus [8] = test: Antibacterial activity against Staphylococcus aureus MB2865 in liquid culture by turbidity method; assay type: functional
# Procedure, shortened: (§3)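 MIC is the lowest concentration giving 100% inhibition of bacterial growth in liquid culture, read by turbidity.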
# [9] = target: T2, Nuclear receptor subfamily 1 group I member 2 (Homo sapiens, UniProt O75469); test: Activity at human PXR
# T2 sequence (O75469 whole entry): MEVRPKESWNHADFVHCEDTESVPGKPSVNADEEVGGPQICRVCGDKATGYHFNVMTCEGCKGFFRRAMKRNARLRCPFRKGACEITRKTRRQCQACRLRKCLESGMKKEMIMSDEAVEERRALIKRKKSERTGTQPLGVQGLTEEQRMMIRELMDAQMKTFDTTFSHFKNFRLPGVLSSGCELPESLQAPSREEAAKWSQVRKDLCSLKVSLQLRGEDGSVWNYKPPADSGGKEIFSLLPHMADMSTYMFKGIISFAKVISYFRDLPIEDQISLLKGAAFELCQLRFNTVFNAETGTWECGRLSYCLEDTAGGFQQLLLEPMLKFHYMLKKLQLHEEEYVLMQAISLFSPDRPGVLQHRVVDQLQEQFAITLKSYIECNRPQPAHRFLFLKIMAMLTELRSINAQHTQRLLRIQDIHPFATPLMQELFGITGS
# [10] = target: T3, Type-2 angiotensin II receptor (Homo sapiens, UniProt P50052); test: Inhibition of AT2 receptor
# T3 sequence (P50052 whole entry): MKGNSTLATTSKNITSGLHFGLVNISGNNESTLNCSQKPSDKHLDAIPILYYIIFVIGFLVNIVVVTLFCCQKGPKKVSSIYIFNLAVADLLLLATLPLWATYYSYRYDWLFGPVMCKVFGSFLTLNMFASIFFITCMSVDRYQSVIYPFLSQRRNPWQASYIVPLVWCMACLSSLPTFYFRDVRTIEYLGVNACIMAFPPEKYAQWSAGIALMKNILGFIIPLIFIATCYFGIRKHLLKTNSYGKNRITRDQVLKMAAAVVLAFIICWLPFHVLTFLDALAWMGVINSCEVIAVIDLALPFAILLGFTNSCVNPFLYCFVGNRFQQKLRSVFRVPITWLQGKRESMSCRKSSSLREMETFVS
# Procedure, shortened: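 AT2 IC50 derived from four dose levels per compound, following a published protocol.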
# [11] = Plasma clearance in dog at 1 mg/kg, iv; assay type: ADME, organism-based, Canis lupus familiaris; design: dose 1 mg/kg, route intravenous; procedure, shortened: as §1
# Staphylococcus aureus [12] = test: Antibacterial activity against Staphylococcus aureus infected iv bid dosed mouse model assessed as reduction of colony forming unit in kidney; assay type: functional
# Procedure, shortened: (§4)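 Systemic S. aureus infection mouse model (SATOA). Compounds were given iv; […]. Kidney bacterial burden (cfu) was compared with untreated control. ED99 is the dose giving a reduction of at least 2 log10 cfu in kidney burden.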
# [13] = Terminal half life in rat at 1 mg/kg, iv; assay type: ADME, organism-based; design: dose 1 mg/kg, route intravenous; conditions: in vivo, read-out: beta t1/2 (converted); procedure, shortened: as §1
# [14] = Volume of distribution in steady state in mouse at 1 mg/kg, iv; assay type: ADME, organism-based; design: dose 1 mg/kg, route intravenous; conditions: in vivo, read-out: Vdss; procedure, shortened: as §1
# Staphylococcus aureus [15] = test: Antibacterial activity against methicillin-resistant Staphylococcus aureus COL infected mouse thigh model assessed as reduction of bacterial load at 1 mg/kg, iv, bid after 24 hrs; assay type: functional
# Procedure, shortened: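 Mouse MRSA COL thigh infection, 4 mice per group. Test article given intravenously, 0.2 ml, twice daily. Thighs harvested aseptically 24 h after challenge. Bacterial load compared with untreated controls as log reduction over 24 h.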
# Cytochrome P450 2C19 = Cytochrome P450 2C19 (Homo sapiens, UniProt P33261); test: Inhibition of CYP2C19; assay type: ADME
# Cytochrome P450 2D6 = Cytochrome P450 2D6 (Homo sapiens, UniProt P10635); test: Inhibition of CYP2D6; assay type: ADME
# [16] = Terminal half life in dog at 1 mg/kg, iv; assay type: ADME, organism-based, Canis lupus familiaris; design: dose 1 mg/kg, route intravenous; conditions: in vivo, read-out: beta t1/2 (converted); procedure, shortened: as §1
# Cytochrome P450 1A2 = target: T4, Cytochrome P450 1A2 (Homo sapiens, UniProt P05177); test: Inhibition of CYP1A2; assay type: ADME
# T4 sequence (P05177 whole entry): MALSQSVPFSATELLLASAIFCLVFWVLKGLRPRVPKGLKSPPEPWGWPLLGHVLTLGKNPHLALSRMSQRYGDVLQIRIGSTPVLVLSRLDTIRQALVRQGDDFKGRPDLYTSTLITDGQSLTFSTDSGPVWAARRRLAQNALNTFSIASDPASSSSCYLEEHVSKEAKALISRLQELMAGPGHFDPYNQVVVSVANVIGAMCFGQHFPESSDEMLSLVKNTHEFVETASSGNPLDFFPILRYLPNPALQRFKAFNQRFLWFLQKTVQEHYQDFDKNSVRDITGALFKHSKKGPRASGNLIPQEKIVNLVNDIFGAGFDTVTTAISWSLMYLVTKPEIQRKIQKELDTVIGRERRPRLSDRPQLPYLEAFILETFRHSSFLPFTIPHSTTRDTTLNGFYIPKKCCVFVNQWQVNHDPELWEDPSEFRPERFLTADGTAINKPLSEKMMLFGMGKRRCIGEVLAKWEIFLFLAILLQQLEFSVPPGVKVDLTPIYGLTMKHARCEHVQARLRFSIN
# [17] = Plasma clearance in rat at 1 mg/kg, iv; assay type: ADME, organism-based; design: dose 1 mg/kg, route intravenous; procedure, shortened: as §1
# Streptococcus pneumoniae = test: Antibacterial activity against Streptococcus pneumoniae CL2883 in liquid culture by turbidity method; assay type: functional; procedure, shortened: as §3
# Enterococcus faecalis = test: Antibacterial activity against Enterococcus faecalis C21560 in liquid culture by turbidity method; assay type: functional; procedure, shortened: as §3
# Staphylococcus aureus [18] = test: Antibacterial activity against Staphylococcus aureus infected in mouse model assessed as reduction of kidney burden at 0.5 mg/kg, iv relative to control; assay type: functional; procedure, shortened: as §4
# Staphylococcus aureus [19] = test: Antibacterial activity against Staphylococcus aureus infected in mouse model assessed as reduction of >= 2 log 10 cfu kidney burden; assay type: functional; procedure, shortened: as §4
# Staphylococcus aureus [20] = test: Antibacterial activity against Staphylococcus aureus infected in mouse model assessed as reduction of kidney burden iv relative to control
# Sequence of Cytochrome P450 2C9 (P11712 whole entry): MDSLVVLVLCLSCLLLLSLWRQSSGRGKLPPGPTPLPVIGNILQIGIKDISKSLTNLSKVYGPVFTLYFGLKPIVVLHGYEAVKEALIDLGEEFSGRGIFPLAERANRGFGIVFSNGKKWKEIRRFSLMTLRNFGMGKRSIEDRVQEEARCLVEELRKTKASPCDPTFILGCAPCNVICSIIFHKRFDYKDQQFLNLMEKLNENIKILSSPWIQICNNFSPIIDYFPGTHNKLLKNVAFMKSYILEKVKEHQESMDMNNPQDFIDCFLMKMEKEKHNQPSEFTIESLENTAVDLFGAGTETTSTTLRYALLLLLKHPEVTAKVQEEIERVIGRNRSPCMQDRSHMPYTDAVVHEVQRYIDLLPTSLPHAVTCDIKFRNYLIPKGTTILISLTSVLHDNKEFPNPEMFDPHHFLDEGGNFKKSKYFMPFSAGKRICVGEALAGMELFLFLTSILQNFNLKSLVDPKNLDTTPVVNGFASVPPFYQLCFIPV
# Sequence of Cytochrome P450 3A4 (P08684 whole entry): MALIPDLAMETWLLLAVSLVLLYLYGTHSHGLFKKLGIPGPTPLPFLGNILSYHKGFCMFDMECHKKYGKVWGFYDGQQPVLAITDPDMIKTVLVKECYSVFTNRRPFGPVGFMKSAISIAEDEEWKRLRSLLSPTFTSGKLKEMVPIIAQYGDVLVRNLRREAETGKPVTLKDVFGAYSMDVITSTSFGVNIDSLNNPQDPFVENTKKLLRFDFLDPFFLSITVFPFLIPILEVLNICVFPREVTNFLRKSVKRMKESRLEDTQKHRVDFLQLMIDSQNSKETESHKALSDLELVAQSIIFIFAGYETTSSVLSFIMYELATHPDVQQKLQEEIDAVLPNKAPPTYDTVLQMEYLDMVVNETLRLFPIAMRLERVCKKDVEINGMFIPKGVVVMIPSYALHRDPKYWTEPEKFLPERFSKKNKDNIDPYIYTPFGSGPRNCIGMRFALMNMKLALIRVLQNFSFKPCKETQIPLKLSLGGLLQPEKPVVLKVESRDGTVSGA
# Sequence of Cytochrome P450 2D6 (P10635 whole entry): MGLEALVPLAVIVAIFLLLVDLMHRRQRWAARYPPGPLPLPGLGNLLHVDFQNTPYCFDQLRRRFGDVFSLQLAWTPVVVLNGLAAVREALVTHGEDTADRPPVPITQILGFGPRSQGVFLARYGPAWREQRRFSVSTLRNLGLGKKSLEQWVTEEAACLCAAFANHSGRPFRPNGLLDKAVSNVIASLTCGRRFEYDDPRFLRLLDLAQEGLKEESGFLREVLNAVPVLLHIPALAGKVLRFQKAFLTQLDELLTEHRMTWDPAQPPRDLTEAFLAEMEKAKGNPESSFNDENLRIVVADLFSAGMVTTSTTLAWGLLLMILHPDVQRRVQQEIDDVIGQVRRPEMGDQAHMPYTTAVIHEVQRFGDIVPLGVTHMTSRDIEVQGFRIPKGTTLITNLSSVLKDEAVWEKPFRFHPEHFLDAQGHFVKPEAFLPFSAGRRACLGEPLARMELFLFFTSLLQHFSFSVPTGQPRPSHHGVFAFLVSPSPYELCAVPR
# Sequence of Cytochrome P450 2C19 (P33261 whole entry): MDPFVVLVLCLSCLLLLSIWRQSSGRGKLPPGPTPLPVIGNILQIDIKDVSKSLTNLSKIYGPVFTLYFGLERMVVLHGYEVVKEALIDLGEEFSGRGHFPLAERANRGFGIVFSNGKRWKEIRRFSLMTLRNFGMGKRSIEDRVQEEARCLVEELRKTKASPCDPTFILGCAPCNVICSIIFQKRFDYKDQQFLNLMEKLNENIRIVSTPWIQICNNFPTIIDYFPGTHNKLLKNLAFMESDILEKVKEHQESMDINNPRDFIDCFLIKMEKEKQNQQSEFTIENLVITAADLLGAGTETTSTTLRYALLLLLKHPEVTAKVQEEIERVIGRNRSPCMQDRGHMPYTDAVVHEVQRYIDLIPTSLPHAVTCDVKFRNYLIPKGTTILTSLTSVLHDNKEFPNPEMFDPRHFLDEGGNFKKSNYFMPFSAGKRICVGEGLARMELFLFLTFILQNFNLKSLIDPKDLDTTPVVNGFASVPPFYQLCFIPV
smiles,measurement,setting,value
CO/C(C)=C1/NC(=O)[C@H]([C@@H](C)O)NC(=O)c2csc(n2)-c2cc(OC)c(-c3nc(C(=O)NCCCN4CCOCC4)cs3)nc2-c2csc(n2)[C@@H]2COC(=O)c3c4c5c(cccc5n3O)COC(=O)[C@@H](O[C@H]3C[C@](C)(O)[C@H](N(C)C)[C@H](C)O3)[C@@H](OC4)[C@H](NC(=O)c3csc1n3)c1nc(cs1)C(=O)N2,IC50,Cytochrome P450 3A4,≥ 100 µM
same,Vd,[1],1.2 L/kg
same,Vd,[2],15.5 L/kg
same,IC50,Cytochrome P450 2C9,≥ 100 µM
same,Vd,[3],3.3 L/kg
same,clearance,[4],15 mL/min/kg
same,half-life,[5],6.5 h
same,half-life,[6],5 h
same,MIC,Enterococcus,0.06 µg/mL
same,MIC,Staphylococcus aureus [7],0.00095 µg/mL
same,IC50,Cytochrome P450 2C8,71 µM
same,MIC,Staphylococcus aureus [8],0.01 µg/mL
same,Activity,[9],Not Active
same,IC50,[10],5.07 µM
same,clearance,[11],15.6 mL/min/kg
same,ED99,Staphylococcus aureus [12],0.27 mg/kg
same,half-life,[13],6.4 h
same,Vd,[14],18.7 L/kg
same,Activity,Staphylococcus aureus [15],1.22
same,IC50,Cytochrome P450 2C19,≥ 100 µM
same,IC50,Cytochrome P450 2D6,≥ 100 µM
same,half-life,[16],5.4 h
same,IC50,Cytochrome P450 1A2,≥ 100 µM
same,clearance,[17],51.3 mL/min/kg
CO/C(C)=C1/NC(=O)[C@H]([C@@H](C)O)NC(=O)c2csc(n2)-c2cc(O)c(-c3nc(C(=O)NCCCN4CCN(C)CC4)cs3)nc2-c2csc(n2)[C@@H]2COC(=O)c3c4c5c(cccc5n3O)COC(=O)[C@@H](O[C@H]3C[C@](C)(O)[C@H](N(C)C)[C@H](C)O3)[C@@H](OC4)[C@H](NC(=O)c3csc1n3)c1nc(cs1)C(=O)N2,MIC,Streptococcus pneumoniae,0.00095 µg/mL
same,MIC,Enterococcus faecalis,0.12 µg/mL
same,MIC,Staphylococcus aureus [8],0.015 µg/mL
same,IC50,[10],< 0.01 µM
same,Activity,Staphylococcus aureus [18],5.8
same,ED99,Staphylococcus aureus [19],0.13 mg/kg
CO/C(C)=C1/NC(=O)[C@H]([C@@H](C)O)NC(=O)c2csc(n2)-c2cc(O)c(-c3nc(C(=O)NCCCN4CCOCC4)cs3)nc2-c2csc(n2)[C@@H]2COC(=O)c3c4c5c(cccc5n3O)COC(=O)[C@@H](O[C@H]3C[C@](C)(O)[C@H](N(C)C)[C@H](C)O3)[C@@H](OC4)[C@H](NC(=O)c3csc1n3)c1nc(cs1)C(=O)N2,MIC,Streptococcus pneumoniae,0.007 µg/mL
same,MIC,Enterococcus faecalis,0.016 µg/mL
same,MIC,Staphylococcus aureus [8],0.011 µg/mL
same,IC50,[10],0.26 µM
same,ED99,Staphylococcus aureus [19],0.24 mg/kg
same,Activity,Staphylococcus aureus [20],4.68
